Sampled rows, rich in hits. Any-hit rate of the full collection: about 4.6%.
TAAR1 agonist: human TAAR1 agonism. AID 624467. Q96RJ0. 0.99% of 360,000 active. activation, % at 3 µM. CHO RD-HGA16 TAAR1, Fluo-8 calcium fluorescence; vehicle wells 0%, saturating PEA agonist 100%;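 active means activation above the mean activation of all test compounds in the run plus 3 SD, cut at about 38% in these data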
Target sequence (Q96RJ0 whole entry, looked up): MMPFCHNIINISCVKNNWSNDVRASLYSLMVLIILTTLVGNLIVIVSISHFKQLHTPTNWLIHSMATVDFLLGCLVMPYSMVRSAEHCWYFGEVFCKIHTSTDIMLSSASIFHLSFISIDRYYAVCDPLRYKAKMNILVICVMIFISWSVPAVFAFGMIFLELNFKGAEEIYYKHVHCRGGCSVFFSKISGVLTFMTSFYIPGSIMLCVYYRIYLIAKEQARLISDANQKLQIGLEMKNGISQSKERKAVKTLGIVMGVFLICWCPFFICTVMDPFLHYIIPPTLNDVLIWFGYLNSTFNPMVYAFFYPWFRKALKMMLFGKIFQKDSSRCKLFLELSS
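Signal – calcium-sensitive Fluo-8 signal, excitation 470-495, emission 515-575 nm · System – RD-HGA16 (CHO) cells co-expressing Gα16 and hTAAR1 · Incubation – 17-24 h seeding, 75 min 37 °C dye, 30 min RT · Compound dosing – 3 µM single concentration · Repeats – no replicates (n 1)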
CHO parental Ca: signal in parental CHO cells, OX1R antagonist counter-screen; parental CHO-K1, ATP-induced calcium, Fluo-8 fluorescence; 0.63% of 330,000 active; inhibition, % at 5.6 µM;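 active means inhibition above that plate's mean sample inhibition plus 3 SD, cut at about 26% in these data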;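 further: 0% = ATP-challenged DMSO wells and 100% = DMSO wells without ATP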
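test system = CHO parental line | reagent = ATP stimulus | measured by = intracellular calcium via Fluo-8 no-wash fluorescent dye | control set = ATP and no-ATP DMSO wells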
GPR7 antagonist: antagonists of human GPR7 (neuropeptides B/W receptor 1); GPR7-expressing cells, fluorescence antagonist assay; P48145; 1.1% of 290,000 active; inhibition, % at 4.4 µM; AID 1861; in the data active means inhibition above about 16%, passing the limit was not always enough;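 further: cells stimulated with the agonist NPW; 0% = agonist with vehicle and 100% = vehicle without agonist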
OX1R antag-1: OX1R (human) antagonism | 1.8% of 330,000 active | OX1R-expressing cells, FRET antagonist read-out | AID 485270 | inhibition, % at 6.6 µM; in the data active means inhibition mostly above about 38%, no sharp cut-off; inactive means mostly below about 40%;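 further: 0% = agonist challenge alone and 100% = reference antagonist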
TAAR1 antagonist: human TAAR1 antagonism | Q96RJ0 | CHO RD-HGA16 TAAR1, Fluo-8 calcium fluorescence, antagonist | inhibition, % at 3 µM | 1.5% of 360,000 active;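 active means inhibition above a per-plate cutoff, the mean inhibition of test compounds on that plate plus 3 SD, cut at about 49% in these data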;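 further: 0% = DMSO plus EC80 beta-PEA response and 100% = DMSO alone without agonist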
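Test system: RD-HGA16 CHO cells with stable hTAAR1 and Gα16 / Probe or stimulus: EC80 β-phenethylamine stimulus / Times: seeding 17-24 h prior, 75-min 37 °C, 30-min RT dye loading / Detection: Fluo-8 calcium-sensitive fluorescence / Read-out basis: % inhibition scaled between DMSO and EC80 PEA controls / Repeats: singlicate, one well per test compound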
OX1R antag-2: human HCRTR1 antagonism; O43613; CHO/OX1R cells, Fluo-8 calcium fluorescence, orexin A; inhibition, % at 5 µM; 0.43% of 330,000 active; AID 434989;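 active means inhibition above its plate's threshold, mean inhibition of all tested compounds on the plate plus 3 SD, cut at about 37% in these data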;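 further: 0% = orexin A challenge wells and 100% = SB-334867-A antagonist wells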
TAAR1 nonsel count: counter-screen for TAAR1 antagonists: nonselective antagonists; shares compounds with TAAR1 antagonist; counterscreen cell line, calcium fluorescence, antagonist mode; inhibition, % at 3 µM; 77% of 2,400 active; AID 651780; in the data active means inhibition above about 22%;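 further: CHO-Ga16 host cells stimulated with ATP at an EC80 level; 0% = agonist EC80 plus vehicle and 100% = vehicle without agonist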
TAAR1 ant conf: human TAAR1 antagonism, confirmed; shares compounds with TAAR1 antagonist; TAAR1-expressing cells, fluorescence antagonist read-out; inhibition, % at 3 µM; 40% of 2,400 active; AID 651785; in the data active means inhibition above about 49%;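 further: CHO-Ga16 host cells challenged with agonist PEA near its EC80; 0% = agonist at EC80 plus vehicle and 100% = vehicle with no agonist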
Ga16 nonsel ag: counter-screen for TAAR1 antagonists: nonselective Ga16 agonists; Ga16-expressing cells, calcium fluorescence, agonist counterscreen; shares compounds with TAAR1 antagonist; 18% of 2,400 active; activation, % at 3 µM; AID 651953; in the data active means activation above about 12%;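 further: 0% = vehicle wells and 100% = saturating stimulus response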
TAAR1 ag counter: TAAR1 agonism, antagonist counter-screen. shares compounds with TAAR1 antagonist. hTAAR1 cell line, fluorescence activation, agonist mode. activation, % at 3 µM. 2% of 2,400 active; in the data active means activation above about 37%;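 further: CHO cells stably expressing TAAR1 with calcium dye readout; 0% = DMSO vehicle and 100% = full agonist response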
* = called active by the depositor; ! = not active in a repeat.

How did Cc1ccc(C)c(N2CCN(C(=O)CCS(=O)(=O)c3ccc4c(c3)NC(=O)CO4)CC2)c1 do in these assays?
TAAR1 agonist: 17.6; CHO parental Ca: 56.7*; GPR7 antagonist: 3.4; OX1R antag-1: 23.9; TAAR1 antagonist: 85.3*; OX1R antag-2: 65.7*; TAAR1 nonsel count: 43.0*; TAAR1 ant conf: 56.8*; Ga16 nonsel ag: 14.7*; TAAR1 ag counter: 13.4

How did CCOc1ccc(NS(=O)(=O)c2cc(OC)ccc2OC)cc1 do in these assays?
TAAR1 agonist: 7.9; CHO parental Ca: -6.2; GPR7 antagonist: -6.8; OX1R antag-1: 7.2; TAAR1 antagonist: -19.1; OX1R antag-2: -8.4

What do the screens show for `O=C(Cc1cccs1)N/N=C\c1ccc([N+](=O)[O-])s1`?
TAAR1 agonist: 13.6; CHO parental Ca: -12.4; GPR7 antagonist: 1.4; OX1R antag-1: 46.6; TAAR1 antagonist: -2.9; OX1R antag-2: -14.0

How did O=C(CC[C@H]1O[C@@H](n2cnc3c(NC(=O)c4ccccc4)ncnc32)[C@H](O)[C@@H]1O)NCc1ccccn1 do in these assays?
TAAR1 agonist: 4.9; TAAR1 antagonist: 3.8

How did COc1ccc(C(=O)C2CCCN(Cc3cccn3-c3ccccn3)C2)c(OC)c1 (stereo not given) do in these assays?
TAAR1 agonist: 11.0; CHO parental Ca: -6.7; GPR7 antagonist: 13.5; OX1R antag-1: 16.1; TAAR1 antagonist: 1.9; OX1R antag-2: -17.8

How did COc1ccc(C(=O)NC(=S)Nc2ccc(N3CCOCC3)cc2)cc1Cl do in these assays?
TAAR1 agonist: 4.3; CHO parental Ca: -5.5; GPR7 antagonist: -2.3; OX1R antag-1: 25.0; TAAR1 antagonist: 7.3; OX1R antag-2: -34.7

Results for CCOC(=O)C(Cc1ccc(NC(C)=O)cc1)N1C(=O)c2ccccc2C1=O (stereo not given) ?
TAAR1 agonist: 14.2; CHO parental Ca: -11.5; OX1R antag-1: 3.3; TAAR1 antagonist: 57.8*; OX1R antag-2: -14.7; TAAR1 nonsel count: 23.9*; TAAR1 ant conf: 45.7; Ga16 nonsel ag: 9.3; TAAR1 ag counter: 7.8

Results for CC1(C)C2CCC1(C)C(SC(=N)N)C2 (stereo not given) ?
TAAR1 agonist: 12.8; TAAR1 antagonist: -0.2

Results for CC(=O)c1ccc(OCC(=O)Nc2ccc3c(c2)CCC3)cc1 ?
TAAR1 agonist: -0.3; CHO parental Ca: -12.7; GPR7 antagonist: -2.1; OX1R antag-1: 33.5; TAAR1 antagonist: 83.5*; OX1R antag-2: -19.0; TAAR1 nonsel count: 1.1; TAAR1 ant conf: -1.1; Ga16 nonsel ag: 8.6; TAAR1 ag counter: 13.3

Results for CCOCCCn1c(SCc2nc3ccccc3s2)nc2ccccc2c1=O ?
TAAR1 agonist: 11.7; CHO parental Ca: -34.7; GPR7 antagonist: 2.2; OX1R antag-1: -0.5; TAAR1 antagonist: 49.0*; OX1R antag-2: -38.4; TAAR1 nonsel count: 18.9; TAAR1 ant conf: 38.2; Ga16 nonsel ag: 6.3; TAAR1 ag counter: 23.3

Results for O=C(Nc1ccccc1)C1=C[C@@H](c2coc3ccccc3c2=O)C[C@@H](OCc2ccc(CO)cc2)O1 ?
TAAR1 agonist: 8.1; CHO parental Ca: -26.0; GPR7 antagonist: -12.1; OX1R antag-1: 27.3; TAAR1 antagonist: 51.1*; OX1R antag-2: -24.1; TAAR1 nonsel count: 20.5; TAAR1 ant conf: 25.2; Ga16 nonsel ag: 1.8; TAAR1 ag counter: -1.2

How did COc1ccccc1NC(=O)c1cc(C(=O)Nc2ccccc2OC)n(C)n1 do in these assays?
TAAR1 agonist: 2.3; CHO parental Ca: -12.0; OX1R antag-1: 32.4; TAAR1 antagonist: 12.3; OX1R antag-2: -27.3
